Experimental data from different studies.
Lines come from different studies, so protocols differ.
Cell line: HepG2
Effect on: cell growth or viability

| SMILES | method | time | CC50 [µM] |
| --- | --- | --- | --- |
| COCC(=O)N1CCC[C@H](C(=O)NCc2nc(-c3ccc(C)cc3)cs2)C1 | ATP luminescence | 96 h | > 50 |
| O[C@@H](CN[C@H](COCC1CC1)Cc1ccccc1)c1cc(Cl)cc2c1-c1ccc(Cl)cc1C2 | – | 48 h | 13.8 |
| CCOCC(=O)N1CCC[C@H](C(=O)NCc2nc(-c3ccc(C)nc3)cs2)C1 | ATP luminescence | 96 h | > 50 |
| CCCCCCNC[C@@H](O)c1cc(Cl)cc2c1-c1ccc(Cl)cc1C2 | – | 48 h | 6.3 |
| NC1=CC2=NCCc3c[nH]c(c32)C1=O | MTT | 72 h | 0.1 |
| Cn1nc2c(=O)n(C3CC3)ncc2c1[C@](O)(c1cnc(C(F)(F)F)c(Cl)c1)C(F)(F)F | ATP luminescence | – | 38 |
| Cn1cc2c3c1C(=O)C(NCCc1ccc(O)cc1)=CC3=[N+](C)CC2 | MTT | 72 h | 0.5 |
| O=C1c2ccccc2-n2c1nc1ccccc1c2=O | ATP luminescence | – | 6 to 9 |
| COCC(=O)N1CCC[C@H](C(=O)NCc2nc(-c3cccnc3)cs2)C1 | ATP luminescence | 96 h | > 50 |
| CC[C@@](N)(c1cnc(C(F)(F)F)c(Cl)c1)c1c2ncn(C3CC3)c(=O)c2nn1C | ATP luminescence | – | > 50 |
| CCCCCCCNCC(O)c1cc(Cl)cc2c1-c1ccc(Cl)cc1C2 (racemic) | – | 48 h | 5.7 |
| COC(CNC1=CC2=NCCc3c[nH]c(c32)C1=O)c1c[nH]c2ccccc12 (stereo not drawn) | MTT | 72 h | 20 |
| CCCCCCCCNC[C@@H](O)c1cc(Cl)cc2c1-c1ccc(Cl)cc1C2 | – | 48 h | 9 |
| O=C1C=C2NCCc3c[nH]c(c32)C1=O | MTT | 72 h | 50 |
| COCC(=O)N1CCCC(C(=O)NCc2nc(-c3ccccc3)cs2)C1 (racemic) | ATP luminescence | 96 h | > 50 |
